The target of one assay is JAK2/JAK3 (Homo sapiens) (UniProt P52333+O60674). Put plainly: Inhibition of JAK2/3 in human K562 cells assessed as inhibition of STAT3 phosphorylation at 1 to 20 uM measured after 48 hrs by Western blot analysis. The format is cell-based. The conditions noted are these: dose 1-20 µM. In short, it runs like this:
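K562 or HCT116 cells treated 48 h at 1, 10 and 20 µM alongside untreated control; lysed in cold RIPA, protein by BCA, SDS-PAGE, nitrocellulose transfer, 5% milk block, primary antibody overnight at 4 °C, secondary 1 h; p-Aurora A, p-Aurora B, p-STAT3, p-STAT5 probed with GAPDH loading control.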

The subject of assay [1] is HCT-116. Put plainly: Cell cycle arrest in human HCT116 cells assessed as accumulation at […] phase at 1 uM incubated for 48 hrs by propidium iodide staining based flow cytometric analysis (reference value: 2.01 %). The format is functional. On the technique in general: In flow cytometry, cells or beads pass a laser one at a time.
The subject of assay [2] is HCT-116. Nature of the assay: Cell cycle arrest in human HCT116 cells assessed as accumulation of diploid cells at S phase at 1 uM incubated for 48 hrs by propidium iodide staining based flow cytometric analysis (reference value: 11.92 %). The format is functional.
The subject of assay [3] is K562. Nature of the assay: Cell cycle arrest in human K562 cells assessed as accumulation of diploid cells at G2 phase at 20 uM incubated for 48 hrs by propidium iodide staining based flow cytometric analysis (reference value: 7.73 %). The format is functional.
Assay [4] relates to HCT-116. Put plainly: Cell cycle arrest in human HCT116 cells assessed as accumulation of diploid cells at S phase at 10 uM incubated for 48 hrs by propidium iodide staining based flow cytometric analysis (reference value: 11.92 %). The format is functional.
The next assay addresses T1, Aurora kinase A (Homo sapiens, UniProt O14965).
T1 sequence (O14965 whole entry): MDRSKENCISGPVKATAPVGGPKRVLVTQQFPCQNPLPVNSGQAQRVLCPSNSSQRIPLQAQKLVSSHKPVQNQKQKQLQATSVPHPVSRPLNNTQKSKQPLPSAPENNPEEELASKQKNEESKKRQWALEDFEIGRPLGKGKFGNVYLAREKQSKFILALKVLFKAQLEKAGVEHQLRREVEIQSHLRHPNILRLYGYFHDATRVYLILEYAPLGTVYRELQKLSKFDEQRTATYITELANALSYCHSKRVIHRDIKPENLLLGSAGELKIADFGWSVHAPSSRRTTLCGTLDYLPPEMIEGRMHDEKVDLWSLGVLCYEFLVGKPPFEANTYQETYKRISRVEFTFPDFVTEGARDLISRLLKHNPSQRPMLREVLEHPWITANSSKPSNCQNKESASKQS
Put plainly: Inhibition of Aurora A (unknown origin) incubated for 40 mins in presence of ATP by Kinase-glo luminescence assay.

Assay [5] deals with K562. Put plainly: Antiproliferative activity against human K562 cells assessed as reduction in cell growth measured after 72 hrs by CCK8 assay. Conditions: K562, 72 h. The format is functional, cell-based.
In assay [6] the target is Tyrosine-protein kinase JAK2 (Homo sapiens, UniProt O60674). Put plainly: Inhibition of JAK2 (unknown origin) incubated for 40 mins in presence of ATP by Kinase-glo luminescence assay. (Kinase-Glo measures the ATP left after a reaction by luminescence.)
Chain of Tyrosine-protein kinase JAK2 (O60674 whole entry): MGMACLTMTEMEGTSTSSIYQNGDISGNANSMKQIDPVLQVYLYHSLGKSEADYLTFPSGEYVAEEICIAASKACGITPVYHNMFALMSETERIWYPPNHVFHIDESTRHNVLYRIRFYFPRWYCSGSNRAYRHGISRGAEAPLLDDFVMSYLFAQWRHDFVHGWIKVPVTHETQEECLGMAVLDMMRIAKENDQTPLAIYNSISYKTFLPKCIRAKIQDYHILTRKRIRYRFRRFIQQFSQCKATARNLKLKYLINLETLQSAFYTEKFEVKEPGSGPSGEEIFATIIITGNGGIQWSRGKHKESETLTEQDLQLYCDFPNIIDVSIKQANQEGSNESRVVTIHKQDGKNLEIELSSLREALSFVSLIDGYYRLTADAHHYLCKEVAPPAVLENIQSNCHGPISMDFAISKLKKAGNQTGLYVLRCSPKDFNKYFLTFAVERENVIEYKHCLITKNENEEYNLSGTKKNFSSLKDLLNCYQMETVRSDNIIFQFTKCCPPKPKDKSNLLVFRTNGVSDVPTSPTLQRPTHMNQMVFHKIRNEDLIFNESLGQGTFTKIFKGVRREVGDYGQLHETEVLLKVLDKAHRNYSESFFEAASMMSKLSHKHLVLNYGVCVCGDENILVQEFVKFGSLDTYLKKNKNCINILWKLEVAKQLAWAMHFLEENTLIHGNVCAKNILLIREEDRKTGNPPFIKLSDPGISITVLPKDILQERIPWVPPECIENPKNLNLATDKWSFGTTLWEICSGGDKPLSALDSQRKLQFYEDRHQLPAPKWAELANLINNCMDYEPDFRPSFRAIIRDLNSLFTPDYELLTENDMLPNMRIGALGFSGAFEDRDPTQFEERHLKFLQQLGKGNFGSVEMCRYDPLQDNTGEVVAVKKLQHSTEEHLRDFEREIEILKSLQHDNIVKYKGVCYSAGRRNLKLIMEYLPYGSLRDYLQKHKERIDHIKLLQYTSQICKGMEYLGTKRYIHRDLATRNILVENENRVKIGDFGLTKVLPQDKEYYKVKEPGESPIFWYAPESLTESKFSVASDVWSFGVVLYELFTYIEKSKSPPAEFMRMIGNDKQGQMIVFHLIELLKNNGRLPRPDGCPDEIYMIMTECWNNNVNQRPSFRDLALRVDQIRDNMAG
Assay [7] has as its target T2, Tyrosine-protein kinase JAK3 (Homo sapiens, UniProt P52333).
T2 sequence (P52333 whole entry): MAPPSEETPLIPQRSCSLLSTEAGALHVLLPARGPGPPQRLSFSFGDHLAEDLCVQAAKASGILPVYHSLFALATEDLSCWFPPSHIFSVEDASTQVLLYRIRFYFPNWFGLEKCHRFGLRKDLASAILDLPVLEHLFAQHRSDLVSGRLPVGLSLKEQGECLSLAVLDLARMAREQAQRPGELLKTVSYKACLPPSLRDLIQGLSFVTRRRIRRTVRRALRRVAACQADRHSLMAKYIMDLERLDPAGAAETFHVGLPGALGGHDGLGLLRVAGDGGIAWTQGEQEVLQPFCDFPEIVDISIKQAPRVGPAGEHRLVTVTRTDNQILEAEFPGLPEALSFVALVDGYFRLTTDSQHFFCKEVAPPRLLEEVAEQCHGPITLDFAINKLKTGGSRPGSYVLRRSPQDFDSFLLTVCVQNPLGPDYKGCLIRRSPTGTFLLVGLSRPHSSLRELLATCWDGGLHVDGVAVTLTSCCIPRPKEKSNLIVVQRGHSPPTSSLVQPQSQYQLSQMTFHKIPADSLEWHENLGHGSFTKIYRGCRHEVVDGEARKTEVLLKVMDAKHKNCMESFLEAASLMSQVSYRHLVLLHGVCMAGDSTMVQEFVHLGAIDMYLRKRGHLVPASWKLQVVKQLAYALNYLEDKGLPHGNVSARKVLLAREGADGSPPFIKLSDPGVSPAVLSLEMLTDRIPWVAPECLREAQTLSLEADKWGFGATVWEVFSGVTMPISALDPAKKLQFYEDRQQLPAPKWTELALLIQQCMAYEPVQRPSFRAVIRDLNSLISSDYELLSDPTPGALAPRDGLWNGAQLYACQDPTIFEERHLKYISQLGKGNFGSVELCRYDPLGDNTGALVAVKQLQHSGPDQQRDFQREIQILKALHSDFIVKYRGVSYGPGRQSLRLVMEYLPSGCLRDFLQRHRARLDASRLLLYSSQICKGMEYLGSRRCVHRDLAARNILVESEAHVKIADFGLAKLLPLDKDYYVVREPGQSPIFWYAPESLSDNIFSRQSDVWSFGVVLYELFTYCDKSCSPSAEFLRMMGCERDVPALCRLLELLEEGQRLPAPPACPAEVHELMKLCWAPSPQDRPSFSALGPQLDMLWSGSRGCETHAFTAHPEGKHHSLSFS
Nature of the assay: Inhibition of JAK3 (unknown origin) incubated for 40 mins in presence of ATP by Kinase-glo luminescence assay.

Assay [8] has as its system HCT-116. Nature of the assay: Cell cycle arrest in human HCT116 cells assessed as accumulation of diploid cells at G1 phase at 1 uM incubated for 48 hrs by propidium iodide staining based flow cytometric analysis (reference value: 77.62 %). The format is functional.
The target in a further assay is Aurora kinase B (Homo sapiens, UniProt Q96GD4). Nature of the assay: Inhibition of Aurora B (unknown origin) incubated for 40 mins in presence of ATP by Kinase-glo luminescence assay. In short, it runs like this: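 Kinase reaction at 30 °C for 40 min in 40 mM Tris pH 7.4, 10 mM MgCl2, 0.1 mg/ml BSA, 1 mM DTT, 10 µM ATP, kinase plus substrate; compounds added from 10% DMSO dilutions (1% DMSO final). Remaining ATP measured by Kinase-Glo Plus luminescence; IC50 from nonlinear regression, normalized dose-response fit.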
Chain of Aurora kinase B (Q96GD4 whole entry): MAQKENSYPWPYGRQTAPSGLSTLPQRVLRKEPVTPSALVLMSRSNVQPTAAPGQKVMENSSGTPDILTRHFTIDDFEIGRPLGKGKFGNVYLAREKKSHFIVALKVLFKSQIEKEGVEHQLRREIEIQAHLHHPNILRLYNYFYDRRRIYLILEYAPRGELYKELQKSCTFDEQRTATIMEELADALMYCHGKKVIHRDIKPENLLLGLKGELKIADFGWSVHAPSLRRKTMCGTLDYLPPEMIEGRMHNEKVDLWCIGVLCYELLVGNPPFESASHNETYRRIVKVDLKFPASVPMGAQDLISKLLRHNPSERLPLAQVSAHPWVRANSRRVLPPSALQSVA

For assay [9], the system named is HCT-116. Nature of the assay: Cell cycle arrest in human HCT116 cells assessed as accumulation at […] phase at 20 uM incubated for 48 hrs by propidium iodide staining based flow cytometric analysis (reference value: 2.01 %). The format is functional.
Assay [10] relates to K562. Put plainly: Cell cycle arrest in human K562 cells assessed as accumulation of diploid cells at G1 phase at 20 uM incubated for 48 hrs by propidium iodide staining based flow cytometric analysis (reference value: 56.33 %). The format is functional.

Calls of active or inactive are those of the source. The rule behind the calls is not given here.

Chain of JAK2/JAK3 (Homo sapiens) (O60674 whole entry, looked up, one chain of several): as the sequence (O60674 whole entry) above

One may read the IC50 as the point on the concentration scale where inhibition reaches its midpoint. `O=C(Nc1c[nH]nc1-c1nc(-c2ccc(CN3CCOCC3)cc2)c[nH]1)c1cccc(Cl)c1`: at JAK2/JAK3 (Homo sapiens), the inhibition result was “Active”. For the same compound, the Activity turned out to be 2% with HCT-116 [1]; 14.46% in the assay on HCT-116 [2]; 19% with K562 [3]; 17.27% in the assay with HCT-116 [4]; 72.2% with HCT-116 [8]; 1.98% in the assay on HCT-116 [9]. Besides, in the assay with K562 [10], the Activity stood at 45.9%. Besides, the IC50 stood at 939 nM on Aurora kinase A; 6730 nM with K562 [5]; 166 nM in assay [6]; 57 nM in [7]; 583 nM on Aurora kinase B.

The values are drawn from ChEMBL document CHEMBL4706620, “Design, synthesis, biological activity evaluation of 3-(4-phenyl-1H-imidazol-2-yl)-1H-pyrazole derivatives as potent JAK 2/3 and aurora A/B kinases multi-targeted inhibitors” (Eur J Med Chem, 2021).
